Measured values taken from ChEMBL document CHEMBL3877241 (J Med Chem, 2016).
The source made the active and inactive calls. The calls are words filed in the database; no cut-off is given here.

How the values were obtained:
[1] = Half life in rat liver microsomes at 3 uM preincubated for 5 mins followed by NADPH addition by LC-MS/MS analysis; assay type: ADME
Procedure, shortened: (§1)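 Male and female rat liver microsomes (0.3 mg protein/mL final) with compound at 3 μM final in 0.1 M phosphate buffer pH 7.4. Preincubated 5 min at 37 °C, then started with NADPH (1 mM final). Sampled at 0, 5, 10, 15, 30 and 45 min and quenched with cold acetonitrile containing internal standard. Read by LC-MS/MS; run in triplicate; midazolam (3 μM) as positive control.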

MOLM-14 [2] = assay: Induction of apoptosis in human MOLM14 cells assessed as late apoptotic cells at 0.75 uM after 48 hrs by Annexin-V FITC/propidium iodide staining based flow cytometry (reference value: 2.1 to 2.2%); assay type: functional
Procedure, shortened: (§2)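 MOLM-14 cells treated 48 h at the stated concentrations; doxorubicin as positive control. Stained with Annexin V-FITC and propidium iodide and analysed by flow cytometry (at least 10,000 events). Gated quadrants: Annexin V−/PI− viable, Annexin V+/PI− early apoptotic, Annexin V+/PI+ late apoptotic.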

Histone deacetylase 8 = Histone deacetylase 8 (Homo sapiens, UniProt Q9BY41); assay: Inhibition of human recombinant C-terminal His-tagged HDAC8 (1 to 377 residues) expressed in insect cells preincubated with enzyme followed by fluorogenic Arg-His-Lys(Ac)-Lys(Ac)-AMC substrate addition measured after 2 hrs by fluorescence assay
Chain of Histone deacetylase 8 (Q9BY41 whole entry, the tested form may be a part): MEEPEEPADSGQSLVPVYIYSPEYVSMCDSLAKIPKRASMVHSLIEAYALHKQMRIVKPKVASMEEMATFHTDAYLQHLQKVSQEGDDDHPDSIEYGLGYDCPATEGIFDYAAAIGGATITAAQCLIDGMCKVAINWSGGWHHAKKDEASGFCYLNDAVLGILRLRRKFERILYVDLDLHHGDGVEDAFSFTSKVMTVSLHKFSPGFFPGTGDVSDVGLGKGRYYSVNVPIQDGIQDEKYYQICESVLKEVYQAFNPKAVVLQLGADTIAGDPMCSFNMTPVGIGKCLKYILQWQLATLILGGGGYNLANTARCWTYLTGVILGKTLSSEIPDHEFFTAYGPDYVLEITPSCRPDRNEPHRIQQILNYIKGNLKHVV
Procedure, shortened: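 HDAC8 in 50 mM Tris-HCl pH 8.0, 137 mM NaCl, 2.7 mM KCl, 1 mM MgCl2 was pre-incubated with compound from DMSO. 50 µM Arg-His-Lys(Ac)-Lys(Ac) substrate was added and the reaction ran 2 h at 30 °C. Trichostatin A developer stopped it, with fluorescence read at Ex/Em 360/460 nm. IC50 from a 10-dose curve.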

[3] = Antiproliferative activity against human KMS-12-BM cells after 48 hrs by CellTiter-Glo assay; assay type: functional, cell-based
MOLM-14 [4] = assay: Induction of apoptosis in human MOLM14 cells assessed as late apoptotic cells at 3 uM after 48 hrs by Annexin-V FITC/propidium iodide staining based flow cytometry (reference value: 2.1 to 2.2%); assay type: functional; procedure, shortened: as §2
[5] = Apparent intrinsic clearance in rat liver microsomes at 3 uM preincubated for 5 mins followed by NADPH addition measured after 45 mins by LC-MS/MS analysis; assay type: ADME; settings: read-out: CLH(app); procedure, shortened: as §1
[6] = biological target: Histone deacetylase 5 (Homo sapiens) (UniProt Q9UQL6); assay: Inhibition of human recombinant C-terminal His-tagged HDAC5 (656 to 1122 residues) expressed in insect cells at 10 uM preincubated with enzyme followed by acetyl-Lys(trifluoroacetyl)-AMC substrate addition measured after 2 hrs by fluorescence assay relative to control
Chain of Histone deacetylase 5 (Homo sapiens) (Q9UQL6 whole entry, the tested form may be a part): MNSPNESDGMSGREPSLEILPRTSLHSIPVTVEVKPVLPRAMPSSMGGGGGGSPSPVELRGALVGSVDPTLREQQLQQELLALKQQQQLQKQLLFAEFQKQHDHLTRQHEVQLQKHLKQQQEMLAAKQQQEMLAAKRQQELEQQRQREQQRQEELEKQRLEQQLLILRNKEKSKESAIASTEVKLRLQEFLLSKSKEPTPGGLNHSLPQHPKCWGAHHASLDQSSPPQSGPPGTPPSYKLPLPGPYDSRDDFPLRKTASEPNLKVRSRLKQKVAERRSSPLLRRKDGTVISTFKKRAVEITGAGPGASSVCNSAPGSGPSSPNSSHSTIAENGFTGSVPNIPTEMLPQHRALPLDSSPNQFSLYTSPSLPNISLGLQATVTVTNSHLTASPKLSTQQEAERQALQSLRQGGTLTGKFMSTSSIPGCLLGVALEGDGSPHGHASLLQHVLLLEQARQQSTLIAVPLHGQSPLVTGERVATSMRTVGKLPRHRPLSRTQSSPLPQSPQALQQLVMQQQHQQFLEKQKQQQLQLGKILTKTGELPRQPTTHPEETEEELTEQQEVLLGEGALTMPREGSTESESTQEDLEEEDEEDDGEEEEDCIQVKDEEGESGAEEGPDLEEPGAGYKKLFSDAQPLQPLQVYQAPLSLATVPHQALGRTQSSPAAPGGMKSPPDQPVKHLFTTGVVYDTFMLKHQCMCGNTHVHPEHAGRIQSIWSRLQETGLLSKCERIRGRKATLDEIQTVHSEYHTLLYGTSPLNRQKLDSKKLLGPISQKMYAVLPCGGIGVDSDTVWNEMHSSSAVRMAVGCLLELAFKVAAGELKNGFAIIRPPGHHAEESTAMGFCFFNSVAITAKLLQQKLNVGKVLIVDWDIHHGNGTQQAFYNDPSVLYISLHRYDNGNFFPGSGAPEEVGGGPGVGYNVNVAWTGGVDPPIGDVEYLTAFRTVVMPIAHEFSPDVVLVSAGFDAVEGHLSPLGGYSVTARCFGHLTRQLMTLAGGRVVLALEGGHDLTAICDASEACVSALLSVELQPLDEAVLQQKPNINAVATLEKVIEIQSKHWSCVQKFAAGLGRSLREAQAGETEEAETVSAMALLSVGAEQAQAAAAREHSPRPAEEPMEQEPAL
Procedure, shortened: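 HDAC enzyme in 50 mM Tris-HCl pH 8.0, 137 mM NaCl, 2.7 mM KCl, 1 mM MgCl2 was pre-incubated with compound dosed from DMSO. The reaction was started with the class IIa substrate acetyl-Lys(trifluoroacetyl)-AMC and run 2 h at 30 °C. Developer with trichostatin A stopped it, and fluorescence (Ex/Em 360/460 nm) was read at plateau. Single test concentration 10 µM.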

[7] = biological target: Tyrosine-protein kinase JAK3 (Homo sapiens) (UniProt P52333); assay: Inhibition of human JAK3 JH1 catalytic domain (I781 to S1124 residues) expressed in mammalian expression system assessed as residual activity at 100 nM by KINOMEScan assay relative to control
Chain of Tyrosine-protein kinase JAK3 (Homo sapiens) (P52333 whole entry, the tested form may be a part): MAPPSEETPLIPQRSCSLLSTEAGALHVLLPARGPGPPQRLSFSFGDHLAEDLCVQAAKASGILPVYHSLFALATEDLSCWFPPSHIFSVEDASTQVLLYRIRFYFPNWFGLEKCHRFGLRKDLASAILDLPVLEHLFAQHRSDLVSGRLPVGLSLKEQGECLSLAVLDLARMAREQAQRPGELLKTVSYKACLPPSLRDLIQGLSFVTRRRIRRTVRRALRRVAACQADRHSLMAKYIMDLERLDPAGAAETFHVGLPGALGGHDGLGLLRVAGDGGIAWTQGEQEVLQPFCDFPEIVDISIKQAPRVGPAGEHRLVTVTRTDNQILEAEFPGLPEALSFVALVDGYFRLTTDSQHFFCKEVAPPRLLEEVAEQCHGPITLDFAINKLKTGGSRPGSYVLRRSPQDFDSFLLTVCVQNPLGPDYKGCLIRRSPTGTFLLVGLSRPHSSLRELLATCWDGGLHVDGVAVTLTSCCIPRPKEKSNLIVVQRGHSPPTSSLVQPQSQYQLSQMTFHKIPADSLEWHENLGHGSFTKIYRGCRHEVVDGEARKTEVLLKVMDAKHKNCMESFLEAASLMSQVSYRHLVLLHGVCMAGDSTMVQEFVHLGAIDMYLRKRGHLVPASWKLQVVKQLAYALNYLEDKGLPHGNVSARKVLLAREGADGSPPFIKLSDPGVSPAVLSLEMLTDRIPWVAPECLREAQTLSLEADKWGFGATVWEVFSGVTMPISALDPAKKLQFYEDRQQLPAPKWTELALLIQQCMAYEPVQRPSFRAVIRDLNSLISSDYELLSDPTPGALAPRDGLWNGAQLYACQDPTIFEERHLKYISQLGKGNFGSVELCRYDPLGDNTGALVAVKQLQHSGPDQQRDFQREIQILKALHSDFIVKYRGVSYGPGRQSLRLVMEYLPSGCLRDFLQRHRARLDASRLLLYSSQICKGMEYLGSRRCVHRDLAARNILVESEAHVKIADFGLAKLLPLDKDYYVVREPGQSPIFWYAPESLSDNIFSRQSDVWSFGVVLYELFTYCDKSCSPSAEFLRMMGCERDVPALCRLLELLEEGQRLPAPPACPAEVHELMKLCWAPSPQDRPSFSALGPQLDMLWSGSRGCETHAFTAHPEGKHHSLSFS
Procedure, shortened: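 DiscoveRx KINOMEscan competition binding against ATP sites in a 97-kinase panel, with compound at 100 nM. Binding reported as % of control.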

[8] = biological target: T1, Protein deacetylase HDAC6 (Homo sapiens) (UniProt Q9UBN7); assay: Inhibition of HDAC6 in human KMS-12-BM cells assessed as increase in acetylated tubulin level at 2 times antiproliferative IC50 up to 48 hrs by immunoblot method; assay type: cell-based
T1 sequence (whole entry): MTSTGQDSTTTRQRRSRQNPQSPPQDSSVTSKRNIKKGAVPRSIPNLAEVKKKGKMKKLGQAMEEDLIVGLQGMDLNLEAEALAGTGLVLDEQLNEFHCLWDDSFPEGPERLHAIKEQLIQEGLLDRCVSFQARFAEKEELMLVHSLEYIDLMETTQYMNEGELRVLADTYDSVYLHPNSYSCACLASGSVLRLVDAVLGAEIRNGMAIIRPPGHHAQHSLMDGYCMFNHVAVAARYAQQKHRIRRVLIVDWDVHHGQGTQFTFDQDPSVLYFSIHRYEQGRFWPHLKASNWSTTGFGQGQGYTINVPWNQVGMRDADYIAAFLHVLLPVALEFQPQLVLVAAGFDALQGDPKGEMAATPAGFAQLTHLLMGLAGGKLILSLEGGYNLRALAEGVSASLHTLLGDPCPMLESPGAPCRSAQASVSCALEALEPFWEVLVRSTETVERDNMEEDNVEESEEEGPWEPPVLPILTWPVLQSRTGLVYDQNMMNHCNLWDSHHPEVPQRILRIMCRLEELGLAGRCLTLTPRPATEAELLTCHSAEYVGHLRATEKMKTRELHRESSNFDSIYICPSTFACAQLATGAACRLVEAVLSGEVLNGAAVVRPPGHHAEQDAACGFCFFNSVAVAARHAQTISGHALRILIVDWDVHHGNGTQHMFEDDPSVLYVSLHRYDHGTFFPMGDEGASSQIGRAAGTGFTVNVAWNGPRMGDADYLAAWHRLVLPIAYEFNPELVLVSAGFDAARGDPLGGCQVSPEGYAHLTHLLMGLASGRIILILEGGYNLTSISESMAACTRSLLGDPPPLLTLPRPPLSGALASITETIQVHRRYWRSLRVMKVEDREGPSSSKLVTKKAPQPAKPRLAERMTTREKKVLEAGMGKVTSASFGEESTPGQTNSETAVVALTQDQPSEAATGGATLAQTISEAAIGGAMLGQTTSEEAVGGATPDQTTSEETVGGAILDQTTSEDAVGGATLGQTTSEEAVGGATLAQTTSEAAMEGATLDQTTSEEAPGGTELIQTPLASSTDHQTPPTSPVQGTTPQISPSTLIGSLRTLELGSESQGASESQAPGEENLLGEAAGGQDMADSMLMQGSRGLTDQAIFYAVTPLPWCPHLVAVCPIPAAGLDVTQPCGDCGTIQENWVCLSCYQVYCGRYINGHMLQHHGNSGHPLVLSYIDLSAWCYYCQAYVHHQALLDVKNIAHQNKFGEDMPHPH
Procedure, shortened: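 KMS-12-BM or MOLM-14 cells (at least 3x10^6 per condition) treated at about 2x their proliferation IC50 in a time course of 0 to 48 h. Tubastatin (15 μM, 48 h) used as HDAC6 control. Lysates immunoblotted for acetyl-α-tubulin and acetyl-H3 (Lys9/Lys14); re-probed for α-tubulin and H3.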

MOLM-14 [9] = assay: Induction of apoptosis in human MOLM14 cells assessed as early apoptotic cells at 1.5 uM after 48 hrs by Annexin-V FITC/propidium iodide staining based flow cytometry (reference value: 3.6 to 3.7%); assay type: functional

O=C(CCCCCCOc1ccc2cc1COC/C=C/COCc1cccc(c1)-c1ccnc(n1)N2)NO
half-life at 3 µM [1]: 17.3 to 26.3 min
Activity (MOLM-14 [2]): 5%
IC50 (Histone deacetylase 8): 740 nM
IC50 [3]: 2110 nM
Activity (MOLM-14 [4]): 34.3%
CLint scaled at 3 µM [5]: 178 to 272 mL/min/kg
inhibition [6]: 16.1%
Activity [7]: 7.9%
inhibition [8]: Active
Activity (MOLM-14 [9]): 12.7%
